Legend:
EBV-positive cells = conditions: combination with Ganciclovir; cited from earlier work
[1] = liver microsomal stability, mouse; assay type: in vitro ADME; conditions: microsomes
plasma stability, mouse = assay type: in vitro ADME
[2] = liver microsomal stability, human; assay type: in vitro ADME; conditions: microsomes
plasma stability, human = assay type: in vitro ADME
[3] = test system: latent EBV in MutuI cells; assay: EBV lytic reactivation, MutuI cell based assay; set-up: species or system Epstein-Barr virus; conditions: for potency in EBV reactivation relative to 12: analogs of 12
[4] = solubility on formulation; assay type: physicochemical; conditions: for solubility when formulated: 10% DMSO/ 10% solutol/ 80% PBS formulation mixture; for water solubility (ease of formulation): PEG moiety instead of methoxy in the B ring
latent EBV = assay: cell based reactivation, Western blot analysis; set-up: species or system Epstein-Barr virus; conditions: compared with methoxy substituted counterparts; data not shown
[5] = test system: latent EBV in SNU719 gastric carcinoma tumors; assay: SNU719 gastric carcinoma xenograft, BZLF1 immunoblot of tumors; assay type: in vivo; conditions: NSG mice, 30 mg/kg i.p. once per day, 4 days
Procedure, shortened: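 SNU719 gastric carcinoma cells (1×10^7) injected subcutaneously into left and right flanks of NSG mice (both sexes, 8-10 weeks old). From 28 days post-injection, test compound given i.p. at 30 mg/kg once daily; controls were vehicle (5% DMSO/5% Solutol) and PBS. Tumors collected after 4 days of treatment and homogenized. Immunoblot for lytic BZLF1 (Z), with β-actin as loading control.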

[6] = test system: latent EBV in MutuI cells; conditions: typical; cited from earlier work

For `COC(=O)c1ccccc1NC(=O)N1CCc2c([nH]c3ccc(Cl)cc23)C1c1ccc(OC)cc1` (stereo not drawn) [Compound C60], the “synergy with GCV in killing EBV-positive cells” value (EBV-positive cells) is given as “functions synergistically with Ganciclovir (GCV) to selectively kill EBV-positive cells”, the “Liver Microsomal Stability Mouse CLint” value [1] is given as less than 0.5 and the “Plasma Stability Mouse” value (plasma stability, mouse) is given as greater than 6 h. The “Liver Microsomal Stability Human CLint” value [2] was 0.93, the “Plasma Stability Human” value (plasma stability, human) was greater than 6 h and the EC50 ([3]; human gammaherpesvirus 4, MUTU-I, read-out: potency in cells) was 150 to 200 nM.
With `COc1ccc(C2c3[nH]c4ccc(Cl)cc4c3CCN2C(=O)c2cccc(CN3CCOCC3)c2)cc1` (stereo not drawn) [Compound 18] the solubility when formulated [4] was “more soluble” and the “potency in EBV reactivation relative to 12” value [3] was “maintained potency”.
With `COc1ccc(C2c3[nH]c4ccc(Cl)cc4c3CCN2C(=O)c2cccc(OC)c2)cc1` (stereo not drawn) [Compound 12] the “Plasma Stability Mouse” value (plasma stability, mouse) was greater than 6 h and the “Plasma Stability Human” value (plasma stability, human) was greater than 6 h.
In the case of `COCCOCCOCCOc1ccc(C2c3[nH]c4ccc(Cl)cc4c3CCN2C(=O)Nc2ccccc2C(=O)OC)cc1` (stereo not drawn) [Compound 21], the “activity by Western blot analysis” value (latent EBV) is reported as “comparable activity to their methoxy substituted counterparts” and the “water solubility (ease of formulation)” value [4] is reported as “significantly improved water solubility”.
For `COCCOCCOCCOc1ccc(C2c3[nH]c4ccc(Cl)cc4c3CCN2C(=O)Nc2ccccc2Cl)cc1` (stereo not drawn) [Compound 22], the “activity by Western blot analysis” value (latent EBV) was “comparable activity to their methoxy substituted counterparts” and the “water solubility (ease of formulation)” value [4] was “significantly improved water solubility”.
With `O=C(c1cccc(CN2CCOCC2)c1)N1CCc2c([nH]c3ccc(Cl)cc23)C1c1ccc(Cl)cc1` (stereo not drawn) [Compound 19] the solubility when formulated [4] was “more soluble” and the “potency in EBV reactivation relative to 12” value [3] was “maintained potency”.
For `COc1cccc(C(=O)N2CCc3c([nH]c4ccc(Cl)cc34)C2c2ccc(O)cc2)c1` (stereo not drawn) [Compound 20], the “EBV reactivation in tumors (presence of lytic protein BZLF1)” value [5] was “modestly reactivates EBV”, the solubility when formulated [4] was “more soluble” and the “potency in EBV reactivation relative to 12” value [3] was “maintained potency”.
In the case of `CCCCCCCCCCCCCC(=O)O[C@@H]1[C@@H](C)[C@@]2(O)[C@@H](C=C(CO)C[C@]3(O)C(=O)C(C)=C[C@@H]23)[C@@H]2C(C)(C)[C@]12OC(C)=O` [TPA, 12-O-tetradecanoylphorbol-13-acetate], the “concentration required to trigger the latent to lytic switch” value [6] is given as “millimolar concentrations”.
In the case of `CCCC(=O)[O-].[Na+]` [NaB, sodium butyrate], the “concentration required to trigger the latent to lytic switch” value [6] is given as “millimolar concentrations”.
